Shown are actives, neighbours in structure and some others; about 1.9% of the full set was active somewhere.
SR-BI DiI inh = mouse SR-BI HDL lipid transfer inhibition; Q61009; ldlA[mSR-BI] CHO cells, DiI-HDL uptake fluorescence, 3 h; inhibition, % at 12.5 µM; 320,000 tested, 0.96% active; AID 488896;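 active = mean replicate inhibition of at least 70% and a set share of replicates each scoring 70 or more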
Target sequence (Q61009 whole entry, looked up): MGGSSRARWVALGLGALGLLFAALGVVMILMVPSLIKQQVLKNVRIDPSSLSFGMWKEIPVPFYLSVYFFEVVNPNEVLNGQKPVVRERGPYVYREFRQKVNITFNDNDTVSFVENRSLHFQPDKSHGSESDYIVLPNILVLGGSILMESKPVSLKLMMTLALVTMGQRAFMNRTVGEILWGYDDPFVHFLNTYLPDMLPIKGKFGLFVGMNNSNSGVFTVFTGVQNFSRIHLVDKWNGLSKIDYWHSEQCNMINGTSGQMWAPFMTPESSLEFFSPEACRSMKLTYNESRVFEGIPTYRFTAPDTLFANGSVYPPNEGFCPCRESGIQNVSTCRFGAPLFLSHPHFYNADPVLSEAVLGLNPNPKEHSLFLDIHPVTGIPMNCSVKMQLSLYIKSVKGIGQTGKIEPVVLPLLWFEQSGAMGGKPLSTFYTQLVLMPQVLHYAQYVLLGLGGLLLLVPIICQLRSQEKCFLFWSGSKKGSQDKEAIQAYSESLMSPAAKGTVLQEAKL
GRK2 aptamer HTS = blocks RNA aptamer binding to human GRK2; P25098; bead flow cytometry, FAM-aptamer displacement from GRK2; inhibition of aptamer binding, % at 10 µM; 330,000 tested, 0.59% active; AID 488847;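 active = inhibition of aptamer binding above 40%, roughly 3 SD of noise, on plates passing a quality check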;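 also: median bead fluorescence of bound FAM aptamer so fluorescent compounds give negative values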
SR-BI uptake up = SR-BI HDL lipid transfer activation | CHO ldlA[mSR-BI] cells, DiI-HDL uptake fluorescence, 3 h; 100 = double the neutral-control signal | AID 504775 | activation, % at 12.5 µM | 320,000 tested, 0.096% active;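 active = mean replicate activation of at least 60% and every replicate at or above 60%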
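Test system: SR-BI-overexpressing, LDLR-lacking CHO cells. Measured by: DiI fluorescence, bottom read. Medium: Ham's F12 with 0.5% BSA, HEPES 25 mM, pH 7.4. Timing: 3 h uptake period with compound, 37 °C.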
Rin1 Abl inh = blocks binding of human Rin1 to Abl. inhibition, % at 7.35 µM. TR-FRET Rin1/Abl binding, biochemical. 360,000 tested, 0.4% active; in the data active = inhibition above about 5%, passing the limit was not always enough
Each line names hits and unclear results; the compound was inactive in the other large screens.

CC(C)(C)c1ccc(C(O)c2ncc(-c3ccccc3F)[nH]2)cc1 (centres undefined)	none (no result: SR-BI DiI inh, GRK2 aptamer HTS, SR-BI uptake up)
COc1cc(OC)c(C(=O)Nc2cc(Cl)ccc2-n2cncn2)cc1OC	SR-BI DiI inh 81
CC(=O)c1ccc(NC(=O)c2ccc(S(=O)(=O)N3CCCC3)cc2)cc1	none
O=C(NCCCN1CCOCC1)c1cc(-c2ccco2)nc2ccccc12	none
COc1ccc(/C=C/c2c(-c3ccc(OC)cc3)oc3ccccc23)cc1	SR-BI DiI inh 78.1
Cc1cccc(NC(=O)COC(=O)C2COc3ccccc3O2)c1C (centres undefined)	none
O=c1cc(CN2CCN(c3ccc(F)cc3)CC2)c2cc3c(cc2o1)CCCC3	SR-BI DiI inh 71
CC1(C(=O)NS(=O)(=O)c2ccccc2Cl)CCN1C(=O)C1CCCCC1 (centres undefined)	none (no result: SR-BI DiI inh, GRK2 aptamer HTS, SR-BI uptake up)
CCOc1ccccc1-c1c2cc(O)c(=O)cc-2oc2cc(O)c(O)cc12	SR-BI DiI inh 73, Rin1 Abl inh 54 (no result: GRK2 aptamer HTS)
CCC(CC)CN1CCN=C1N(C)C	none
COc1ccc(Cl)cc1C(=O)Nc1ccc(NC(=O)c2ccco2)cc1	SR-BI DiI inh 82.2
COc1ccc(/C=N/NC(=O)c2cc(-c3cccnc3)nc3ccccc23)c(OC)c1	SR-BI DiI inh 74
COc1cccc(NC(=O)c2ccc(NC(=O)C(C)(C)C)cc2)c1	none (no result: GRK2 aptamer HTS)
CCC(C)C(NC(=O)C1CCC(C)CC1)C(=O)Nc1ccc(OC)cc1OC (centres undefined)	SR-BI DiI inh 79
COc1ccc(C(=O)Nc2ccc(C3(C#N)CCCC3)cc2)cc1	SR-BI DiI inh 88
O=C(NC1CC1)c1cc(Cl)nc2ccccc12	none (no result: GRK2 aptamer HTS)
COc1ccc(C(C)=O)cc1COC(=O)c1ccc(C)c(S(=O)(=O)N2CCOCC2)c1	SR-BI DiI inh 70
CC(=O)Nc1ccc(CN(C)c2c(C)nc3ccc(C(=O)N(C)Cc4ccco4)cn23)cc1	none (no result: SR-BI DiI inh, GRK2 aptamer HTS, SR-BI uptake up)
OC1c2c(F)cccc2N=C2CCCCN21 (centres undefined)	none (no result: SR-BI DiI inh, GRK2 aptamer HTS, SR-BI uptake up)
CNC(=O)COC(=O)CCC(=O)c1cccs1	none
CNc1sc(C(=O)c2ccc(F)cc2)c(N)c1-c1nc2ccccc2s1	SR-BI DiI inh 90.0
O=c1cc2oc3cc(O)c(O)cc3c(-c3ccccc3O)c-2cc1O	Rin1 Abl inh 67 (no result: GRK2 aptamer HTS)
Cc1cccc(C)c1NC(=O)CSc1nc(N2CCOCC2)nc(N2CCOCC2)n1	none
CCc1cc(C(=O)Cc2cnn(-c3ccccc3)c2)c(O)cc1O	none
O=C(c1cccc(Cl)c1)N1CCCC(C(=O)N2CCN(c3ccccc3)CC2)C1 (centres undefined)	none
COCCNC(=O)c1c[nH]c2ccc(S(=O)(=O)N3CCc4ccccc43)cc2c1=O	none
CC1(C(=O)Nc2ccc(Cl)c(Cl)c2)CCN1C(=O)CCC1CCCC1 (centres undefined)	none (no result: SR-BI DiI inh, GRK2 aptamer HTS, SR-BI uptake up)
Cc1nc(NC(=O)/C=C/c2ccccc2)sc1C(=O)Nc1ccccc1	SR-BI DiI inh 76
O=C(C[C@H]1C(=O)N(CCc2ccccc2)C[C@@H]1c1ccccc1)Nc1ccccc1	none (no result: SR-BI DiI inh, GRK2 aptamer HTS, SR-BI uptake up)
C/C(=N\NC(=O)c1nnn(-c2nonc2N)c1-c1ccc2c(c1)OCO2)c1ccc(C)cc1	none
O=C(CCSc1nc(-c2ccc3c(c2)OCO3)cc(C(F)(F)F)n1)NCc1ccco1	SR-BI DiI inh 82
Cc1ccc(C(=O)Nc2cccc(-c3ccc(N4CCOCC4)nn3)c2)cc1[N+](=O)[O-]	SR-BI DiI inh 73
COc1cc(Nc2nc3c(N)cc(C(F)(F)F)cc3nc2-c2ccccc2)cc(OC)c1OC	none (no result: GRK2 aptamer HTS)
Cc1ccccc1C(=O)NNC(=O)C12CC3CC(CC(C3)C1)C2	none
COc1cc(NC(=O)c2ccccc2F)ccc1NC(=O)c1ccccc1Cl	SR-BI DiI inh 93
Cc1nc(NC(=O)CC(C)C)sc1-c1csc(Nc2ccc(Cl)cc2)n1	SR-BI DiI inh 73
CN(CC(=O)Nc1ccc(Cl)c(C(F)(F)F)c1)C(=O)c1ccc2c(c1)NC(=O)CS2	none
CC(=O)c1ccc(NC(=O)c2ccc(NC(=O)c3ccco3)cc2)cc1	GRK2 aptamer HTS 77.0
O=C(NNC(=O)C1CC1)c1cc(Cl)nc2ccccc12	GRK2 aptamer HTS 75.0
COc1cccc(-c2nc(Oc3cc(C)cc(C)c3)c3ccccc3n2)c1O	none (no result: SR-BI DiI inh, SR-BI uptake up, Rin1 Abl inh)
CCSc1ccc(C(=O)Nc2cccc(C)n2)cc1[N+](=O)[O-]	none
CCCn1c(SCC(=O)Nc2cccnc2Cl)n[nH]c1=O	none
C#CCOCCOCCOCCNc1nc(N2CCN(C(=O)[C@H](CO)n3cc([C@@H](N)C(C)C)nn3)CC2)nc(N2CCN(C(=O)[C@H](CCCCN)n3cc([C@@H](N)[C@H](C)CC)nn3)CC2)n1	none
COc1ccccc1CN(C)C(=O)c1ccc(S(=O)(=O)NCc2ccco2)cc1	GRK2 aptamer HTS 44
CCCCCC(=O)Nc1nc(C)c(-c2csc(Nc3cc(OC)ccc3OC)n2)s1	SR-BI DiI inh 99.4
CN(CC(=O)Nc1ccccc1Br)C(=O)C1CCN(C(=O)c2ccc(Cl)cc2)CC1	none
Cc1cccc(N(C(=O)c2snc(C(N)=O)c2N)C(C(=O)NCC2CCCO2)c2ccc(N(C)C)cc2)c1C (centres undefined)	GRK2 aptamer HTS 99
COc1cccc(N/N=C/c2cccc(Br)c2O)c1	none (no result: SR-BI DiI inh, SR-BI uptake up)
O=C(N/N=C/c1c[nH]c2ccccc12)c1cc(-c2ccccc2)n[nH]1	none
CCCn1nnc(NC(=S)NC(=O)/C=C/c2ccc(Cl)cc2)n1	SR-BI uptake up 364.0
O=C(Cn1nc(C(=O)O)c2ccccc2c1=O)Nc1cc(S(=O)(=O)N2CCOCC2)ccc1Cl	none
COc1ccc(C)cc1Nc1n[n+](-c2ccccc2)c(-c2cc([N+](=O)[O-])cc(OC)c2O)s1	SR-BI DiI inh 94.7
O=C(COC(=O)c1cc([N+](=O)[O-])ccc1N1CCOCC1)Nc1cc(F)ccc1F	SR-BI DiI inh 85
CC(C)(C)[C@@H]1CCC(=O)N(CC[C@H](Sc2ccc(Br)cc2)c2ccccc2)CC1	SR-BI DiI inh 82
Cc1cccc(C(=O)Nc2cc(NC(=O)c3cccs3)ccc2C)c1	SR-BI DiI inh 74
COc1ccc([N+](=O)[O-])cc1NC(=O)c1ccccc1SC	SR-BI DiI inh 77
Cn1c(SCc2ccccc2)nnc1-c1c[nH]c2ccccc12	none
Cc1ccc(C)n1-c1cc([N+](=O)[O-])ccc1-n1ccnc1	none (no result: SR-BI DiI inh, SR-BI uptake up)
COc1ccccc1-c1csc(C(O)c2ccc(F)c(F)c2)n1 (centres undefined)	none (no result: SR-BI DiI inh, GRK2 aptamer HTS, SR-BI uptake up)
CCN1/C(=C/C(C)=O)Sc2ccc(OC)cc21	none
Cc1cccc(NC(=O)c2ccc(N3CCCCC3)c([N+](=O)[O-])c2)n1	SR-BI DiI inh 77
COc1cccc(C(=O)/C=C/Nc2cc(C)ccc2O)c1	SR-BI DiI inh 92.1
COc1cccc(-c2nc(NC(C)(C)C)c3ccccc3n2)c1O	SR-BI DiI inh 83.7
COc1ccc(Nc2nc(-c3cccc(OC)c3O)nc3ccccc23)cc1	SR-BI DiI inh 82.8
C[C@H](CO)N1C[C@H](C)[C@@H](CN(C)S(=O)(=O)c2ccc(F)cc2)Oc2ccc(NC(=O)Cc3cn(C)c4ccccc34)cc2C1=O	none
Cc1nc(NC(=O)CC(C)C)sc1-c1csc(Nc2ccc(Cl)cc2Cl)n1	none

From PubChem BioAssay
